Screens as filed in PubChem BioAssay.
A selection: hits, their analogues and other compounds. The true share with any hit is near 4.4%.
TbMetRS inhib: T. brucei MetRS inhibitors, primary screen, biochemical, luminescence | inhibition, % at 11.9 µM | purified T. brucei MetRS, ATP depletion, Kinase-Glo luminescence | 360,000 compounds, 0.4% hits;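 active means inhibition above a per-plate cutoff of the control wells' mean inhibition plus 3 SD, cut at about 5.5% in these data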;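 further: 0% = DMSO wells median and 100% = median of wells with control inhibitor compound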
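Material – parasite MetRS enzyme · Medium – HEPES-MgCl2-KCl buffer plus DTT, spermine, BSA, pyrophosphatase · Reagent – ATP, methionine and E. coli bulk tRNA substrates · Times – 15 min enzyme-compound preincubation, 2 h reaction, 10 min detection, 25 °C · Measured by – luminescence of leftover ATP · Evaluation – percent inhibition relative to median high and low control wells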
AHR activator: AHR activators, primary screen, cell-based, luminescence, luciferase reporter, human. Aryl hydrocarbon receptor (Homo sapiens), P35869. AHR-responsive luciferase reporter cells. activation, % at 5 µM. 320,000 compounds, 2.5% hits. AID 2796, 2010; in the data active means activation above about 47%;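 further: 0% = vehicle wells and 100% = reference agonist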
Target sequence (P35869 whole entry, looked up): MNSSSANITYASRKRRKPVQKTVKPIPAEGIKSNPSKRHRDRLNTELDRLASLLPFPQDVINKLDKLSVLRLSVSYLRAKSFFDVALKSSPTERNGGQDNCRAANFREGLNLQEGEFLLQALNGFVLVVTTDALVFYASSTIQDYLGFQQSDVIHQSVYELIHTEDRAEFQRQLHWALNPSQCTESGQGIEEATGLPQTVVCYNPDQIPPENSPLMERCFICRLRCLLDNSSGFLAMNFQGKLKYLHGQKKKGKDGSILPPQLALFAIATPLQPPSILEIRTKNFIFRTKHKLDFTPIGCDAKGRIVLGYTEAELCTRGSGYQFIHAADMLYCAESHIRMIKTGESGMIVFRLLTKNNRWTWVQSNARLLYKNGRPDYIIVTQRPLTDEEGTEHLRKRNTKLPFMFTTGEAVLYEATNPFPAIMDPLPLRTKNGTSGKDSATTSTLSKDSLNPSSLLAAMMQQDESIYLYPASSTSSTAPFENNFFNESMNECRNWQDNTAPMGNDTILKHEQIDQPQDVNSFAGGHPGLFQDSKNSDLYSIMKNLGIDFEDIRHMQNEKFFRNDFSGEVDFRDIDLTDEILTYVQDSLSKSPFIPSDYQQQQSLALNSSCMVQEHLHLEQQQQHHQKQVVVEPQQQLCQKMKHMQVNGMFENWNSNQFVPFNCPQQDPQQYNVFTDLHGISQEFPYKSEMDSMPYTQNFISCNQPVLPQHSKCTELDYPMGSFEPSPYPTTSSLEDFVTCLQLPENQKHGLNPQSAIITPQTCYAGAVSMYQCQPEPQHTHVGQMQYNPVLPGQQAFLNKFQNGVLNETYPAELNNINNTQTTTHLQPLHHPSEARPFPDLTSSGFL
m5-HT2A agonist: mouse Htr2a agonists via beta-arrestin recruitment, primary screen, cell-based, luminescence. 360,000 compounds, 0.66% hits. activation, % at 7.6 µM. CHO-K1 mHTR2A beta-arrestin complementation; percent of 30 µM serotonin response. AID 624169, 2012. 5-hydroxytryptamine receptor 2A (Mus musculus), P35363;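 active means activation above a run cutoff, the mean activation of all tested compounds plus 3 SD, cut at about 14% in these data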;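 further: 0% = plate median of compound wells and 100% = 30 µM serotonin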
AI-2 QS mod: Vibrio harveyi AI-2 quorum sensing modulators, primary screen, JMH597 strain, luminescence/OD600 ratio | Vibrio harveyi JMH597 AI-2 luminescence/OD600 ratio, 9 h; stronger effect = lower value; strain lacks LuxN and CqsS sensors; 0 = neutral-control median | 300,000 compounds, 0.4% hits | activity change, % at 7.5 µM; in the data active means activity change below about -75%, passing the limit was not always enough;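 further: luminescence divided by OD600 gain over 9 h not by final OD600 alone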
MsrA inh: bovine MsrA enzyme inhibitors, primary screen, biochemical, absorbance, HTS; Methionine sulfoxide reductase A (Bos taurus); purified bovine MsrA, absorbance read-out; inhibition, % at 15.5 µM; 360,000 compounds, 0.75% hits; in the data active means inhibition above about 4.5%;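 further: 0% = vehicle wells with enzyme and 100% = reference inhibitor wells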
MsrA act: bovine MsrA enzyme activators, primary screen, biochemical, absorbance, HTS; activation, % at 10.6 µM; 360,000 compounds, 0.3% hits; purified bovine MsrA, absorbance read-out; Methionine sulfoxide reductase A (Bos taurus); in the data active means activation above about 7.5%;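 further: 0% = vehicle and 100% = reference activator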
An asterisk follows results filed as active; ? = inconclusive; . = no result given.

SMILES	TbMetRS inhib	AHR activator	m5-HT2A agonist	AI-2 QS mod	MsrA inh	MsrA act
CCCCCn1c(=N)n(CC(O)COc2ccccc2OC)c2ccccc21 (stereo not drawn)	0	49*	-12	31	-1	-2
O=C(N/N=C\c1ccc(Cl)s1)c1ccc(Cn2cccn2)o1	0	73*	-5	10	4	-3
c1ccc(COc2ncnc3c2ncn3CCCN2CCN(c3ccccn3)CC2)cc1	-1	.	7	.	2	-1
CC(=O)c1ccc(N2CCN(CC(=O)N(C3CC3)C3CCS(=O)(=O)C3)CC2)c(F)c1 (stereo not drawn)	0	0	5	.	1	-2
COC(=O)[C@]12C[C@H](CC(=O)N3CCSCC3)C(=O)N(Cc3ccc4c(c3)OCO4)C1=C[C@H](C(C)(C)C)O[C@@H]2C	.	.	.	.	0	.
CN(C(=O)COC(=O)c1c[nH]c2ccccc12)c1ccccc1	0	.	-3	.	0	-1
Cc1ccc2cc(CN(CC3CCCO3)C(=S)Nc3ccccc3)c(=O)[nH]c2c1C (stereo not drawn)	0	51*	5	44	0	-2
COc1cc(N/C(=C\C(=O)c2ccccc2)c2ccccc2)ccc1Cl	.	.	.	.	1	.
N#Cc1c(NC(=O)COC(=O)c2ccc(O)cc2O)sc2c1CCC2	0	2	-1	.	0	-2
O=C(CSc1nc2ccccc2o1)Nc1cc(C(F)(F)F)ccc1N1CCOCC1	0	0	-5	2	-1	2
Cc1csc2ncc(C(=O)NCc3ccc4c(c3)OCO4)c(=O)n12	.	78*	.	20	.	.
O=C(N/N=C/c1cc(Br)cc(Br)c1O)c1ccncc1	.	28	.	-84*	0	.
COc1ccc(NC(=O)C(=O)NCCCO)cc1Cl	0	62*	-1	10	-1	-4
O=C(Nc1ccc(Cl)cc1)Nc1ccc2c(c1)OCO2	0	59*	-5	-6	0	-4
N#CC1=C(N)NC(SCC(=O)Nc2ccccc2)=C(C#N)C12CCCC2	2	71*	-3	23	2	-3
CN(C)S(=O)(=O)Oc1ccsc1C(=O)Nc1cccc(Cl)c1	0	22	2	16	-1	4
N#Cc1ccc(-c2ccc(OCC(=O)NN=Cc3ccncc3)cc2)cc1	0	24	-5	.	0	-3
Cc1cccc(/C=N\NC(=O)c2sccc2-n2cccc2)c1	-1	64*	-5	34	1	-7
NCCCn1c(C(=O)c2cc(Cl)c(N)c(Cl)c2)c2ccc(C(F)(F)F)cc2[n+]1[O-]	0	57*	-1	5	0	-2
Brc1cccc(OCCSc2ncccn2)c1	-1	-1	-6	-82*	-1	0
CC(C)CC(=O)Nc1c2c(nn1-c1cccc(Cl)c1)CS(=O)(=O)C2	-1	-1	7	8	0	-9
COc1cc2c(cc1OC)C1(CCCC1)C(N)=C2C#N	0	48*	0	21	1	-5
Cc1ccc(Oc2cccc3c2S(=O)(=O)N([C@H](C)c2ccccc2)C[C@@H](COCc2ccccc2)O3)cc1	.	.	.	.	0	.
O=c1[nH]c(Nc2ccc(F)cc2)cc2ccccc12	17*	13	-1	30	0	1
CCNC(=S)Nc1ccc(NC(=O)c2ccccc2O)cc1	0	0	4	?	0	-5
SMILES	TbMetRS inhib	AHR activator	m5-HT2A agonist	AI-2 QS mod	MsrA inh	MsrA act
Clc1cccc(CN2CCN(c3ncc(Cc4ccccc4)cn3)CC2)c1Cl	.	.	.	.	-1	.
CC(NC(=O)CCNC(=O)c1ccccc1Cl)c1ccc(-n2ccnc2)cc1 (stereo not drawn)	1	11	2	-10	1	-4
Cc1ccc(C(=O)c2ccccc2C(=O)OCC(=O)N2C(C)CCCC2C)cc1 (stereo not drawn)	0	-2	0	.	0	0
Cc1c(NC(=S)N/N=C/c2ccc(Br)cc2)c(=O)n(-c2ccccc2)n1C	0	3	-4	24	3	-5
Nc1ccccc1SCc1ccccc1Cl	0	67*	8	-7	1	-2
Cc1cc(SCC(=O)N2c3ccccc3NC(=O)CC2C)nc2ccccc12 (stereo not drawn)	0	.	7	.	0	-2
Cc1cccc(NC(=O)c2cc([N+](=O)[O-])ccc2Cl)c1O	0	48*	-2	22	0	-3
Clc1ccc(/C=N/Nc2nc(Cl)nc3ccccc23)cc1	0	65*	4	20	-1	-1
CN1N=C2c3ccccc3CCC2C1c1ccc(Cl)cc1 (stereo not drawn)	0	66*	-5	11	1	-1
COc1ccc(-c2cccc(NS(=O)(=O)c3ccc([N+](=O)[O-])cc3)c2)nn1	0	4	-2	-1	-1	-2
Cc1nn(Cc2ccc(F)cc2)c(Cl)c1/C=N/NC(=O)c1ccccc1	1	15	-1	18	-1	-3
CCN(CC)c1ccc(C(=O)Nc2ccccc2)cc1[N+](=O)[O-]	0	53*	-2	31	1	-2
Cn1c(=O)c(C(=O)NNC(=O)c2ccccc2F)c(O)c2ccccc21	0	66*	-6	19	-1	-3
O[C@@H]1CN(CC2CCCCC2)[C@@H](c2ccccc2)C[C@H]1n1cc(-c2ccc(F)cc2)nn1	-1	.	3	.	1	-2
COc1ccc(NC(=O)c2cccc(OC(F)F)c2)cc1Cl	0	49*	3	-49	-1	-1
Cc1cc(NC(=O)CCc2c[nH]c3ccccc23)ccc1Oc1cccnc1	.	.	.	.	0	.
COc1cc2c(Cc3ccccc3)cncc2cc1O	0	.	-4	.	1	-4
COc1ccc(Oc2cn[nH]c2-c2ccc(OCC(=O)NN)cc2O)cc1	-1	58*	-2	-7	-2	0
NCC(c1ccc(Cl)cc1Cl)c1c[nH]c2ccccc12 (stereo not drawn)	0	65*	-1	15	0	3
COc1ccc(Cc2noc(CN(C)CCN3CCc4ccccc4C3)n2)cc1OC	-1	9	-3	7	1	-7
CN(CC(=O)Nc1ccc(Cl)c(C(F)(F)F)c1)C(=O)COC(=O)C1CC2CCCC(C1)C2=O (stereo not drawn)	0	0	2	.	0	-5
c1ccc(-[n+]2nc(Nc3cccc4ccccc34)sc2-c2c3ccccc3cc3ccccc23)cc1	0	62*	-8	.	.	-3
Cn1cc(C(=O)Nc2ccc(F)c(Cl)c2)cn1	0	-1	-1	16	0	0
CC(=O)c1c(C)[nH]c(C(=O)Nc2ccc(C)c(C)c2)c1C	0	-16	-1	8	0	1
COc1ccc(NC(=O)CS(=O)c2cccc(C(F)(F)F)c2)cc1 (stereo not drawn)	-1	-3	4	4	-1	-10
C=CCn1c(SCC)nc2sc3c(c2c1=O)CCc1ccccc1-3	0	18	-2	0	2	-8
